Shown are actives, neighbours in structure and some others; about 1.8% of the full set was active somewhere.
CHOP UPR activ = activators of apoptotic CHOP UPR arm, primary screen, cell-based, CHO-CHOP luciferase reporter, luminescence, uHTS; activation, % at 10 µM; AID 449763, 2010; actives 0.34% (n = 330,000); UPR activation; percent of tunicamycin response over DMSO baseline;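 active = at 10 µM dose, activation of 40% or more, normalized to positive control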
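Test system: CHO CHOP reporter cells. Input: 500 CHO-CHOP cells per well. Medium: F12 with 10% FBS. Technique: luciferase luminescence. Measure: percent activation relative to tunicamycin control. Dosing: 10 µM compound, 0.5% DMSO. Timing: 16-18 h cell attachment, then 6 h compound exposure, 37 °C.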
Jurkat NFkB inh = inhibitors of induced NF-kB luciferase reporter, primary screen, TCR NF-kB activation inhibitor project, cell-based, luminescence, uHTS; Jurkat, PMA/ionomycin-induced NF-kB luciferase reporter; inhibition, % at 4 µM; actives 0.53% (n = 330,000); AID 435003, 2010; in the data active = inhibition above about 50%
CRFR2-BP antag = antagonists of CRF-BP/CRF-R2 complex, primary screen, cell-based, HEK293, calcium dye fluorescence, uHTS; inhibition, % at 11.8 µM; actives 0.59% (n = 350,000); CRF-induced calcium fluorescence; AID 588475, 2011;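 active = inhibition of the ligand-induced calcium signal above about 50% at the single tested concentration, limit read from the data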
XBP1 UPR activ = activators of adaptive XBP1 UPR arm, primary screen, cell-based, CHO-XBP1 luciferase reporter, luminescence, uHTS; IRE1-XBP1 UPR activation; percent of tunicamycin response, DMSO as zero; activation, % at 20 µM; actives 0.33% (n = 330,000);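 active = versus positive control, 20 µM dose yields 30% or more activation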
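Material: CHO cell line with stable XBP1 luciferase reporter; buffer or medium: F12 medium containing 10% fetal bovine serum; compound: single point, 20 µM final compound, 1% DMSO; incubation: 6 h treatment, 37 °C; measured by: glow luminescence from Steady-Glo reagent; evaluation: activation, % of tunicamycin; control set: tunicamycin high, DMSO low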
697 NFkB inh = inhibitors of PMA/ionomycin-induced NF-kB reporter, 697 cells, primary screen, B-cell NF-kB inhibitor project, cell-based, luminescence, uHTS; 697 B-cell NF-kB luciferase reporter, 16 h; inhibition, % at 4 µM; actives 0.33% (n = 330,000); in the data active = inhibition above about 35%
Each line names hits and unclear results; the compound was inactive in the other large screens.

Cc1ccc(NC(=O)c2cc(-c3ccco3)on2)cc1	none
COCc1cc(C)nc(SCC(=O)Nc2ccc(N3CCOCC3)cc2)c1C#N	none
CCOc1ccc(NC(=O)C(=S)NC2CCCCC2)cc1	none
COc1ccc(N2CCN(C(=O)CCS(=O)(=O)c3ccc4c(c3)NC(=O)CO4)CC2)cc1	CRFR2-BP antag 56.0
Cc1nn(-c2ccccc2)c(C)c1/C=N/NC(=O)c1cc(C2CC2)[nH]n1	none
O=C(Nc1cccc(NC(=O)c2ccco2)n1)c1ccco1	none
CC1C(=O)C(C)C(c2cc(Br)ccc2O)NC1c1cc(Br)ccc1O (centres undefined)	CRFR2-BP antag 58.0 (no result: CHOP UPR activ, Jurkat NFkB inh, XBP1 UPR activ, 697 NFkB inh)
COC(=O)C1=C(C)N(c2ccc(OC)cc2)C(C)=C(C(=O)OC)C1c1ccccc1	CRFR2-BP antag 52
CCCC(=O)Nc1nnc(Sc2ccc(N(C)C)cc2)s1	CRFR2-BP antag 69
Cc1ccc(CNC(=O)CCC(=O)c2cccs2)cc1	CRFR2-BP antag 59
C#CCSc1nc(C)cc(C(=O)OCC)c1C#N	CRFR2-BP antag 82
COC(=O)C1=C(C)N(Cc2ccccc2)C(=S)N[C@H]1c1cccc(F)c1	CRFR2-BP antag 55.4
CN(C(=O)c1cccc(NC(=O)Cc2ccc(NC(=O)C3CCCN(C(=O)CCc4ccccc4)C3)cc2)c1)C1CC1 (centres undefined)	none (no result: CHOP UPR activ, Jurkat NFkB inh, XBP1 UPR activ, 697 NFkB inh)
O=S(=O)(/C(=C/c1ccc(C(F)(F)F)cc1)c1nc2ccccc2[nH]1)c1ccccc1	none (no result: CHOP UPR activ, Jurkat NFkB inh, XBP1 UPR activ, 697 NFkB inh)
COc1ccc(OC)c(-c2cc(C(=O)O)c3cc4ccccc4cc3n2)c1	CRFR2-BP antag 50.1 (no result: CHOP UPR activ, Jurkat NFkB inh, XBP1 UPR activ, 697 NFkB inh)
O=[N+]([O-])c1cccc(/C=N\N=C2c3ccccc3-c3ccccc32)c1O	CRFR2-BP antag 57.9
COCC(=O)N[C@@H]1c2ccccc2CC[C@@H]1OCc1ccccc1	none (no result: Jurkat NFkB inh)
O=C(OCC(=O)N1CCCC1)c1cc(Cl)ccc1[N+](=O)[O-]	none
Cc1cc(C)cc(N(CC(=O)NCC2CCCO2)C(=O)CCC(=O)Nc2nccs2)c1 (centres undefined)	none
Cc1ccc(NC(=O)COC(=O)CCC(=O)c2cccs2)c(Br)c1	CRFR2-BP antag 59
CCCc1cc(=O)[nH]c(SCC(=O)Nc2ccc(OC(F)F)cc2)n1	CRFR2-BP antag 66.1
Cn1c2ccccc2c(=O)c2cc(C#CC3(O)CCCCC3)ccc21	none
Cc1nc2ccccc2n1CCOc1ccc([N+](=O)[O-])cc1	CRFR2-BP antag 95.6
CCOc1ccccc1O[C@H](c1ccccc1)[C@H]1CNCCO1	none
CN(C(=O)Cn1nc(C(=O)O)c2ccccc2c1=O)C1(C#N)CCCCC1	none
NC(=O)c1ccccc1NC(=O)c1cccc(C(=O)Nc2ccccc2C(N)=O)n1	none
O=C(NCc1ccccn1)C1CCN(S(=O)(=O)c2cnc[nH]2)CC1	CRFR2-BP antag 62.6
COC(=O)C1=C(C)N(Cc2ccccc2)C(=O)N[C@H]1CCc1ccccc1	CRFR2-BP antag 81.8
Cc1nc2ccccc2n1CC(O)COC1CCCCC1 (centres undefined)	CRFR2-BP antag 53
CCOC(=O)c1c(C)n(OCc2ccccc2)c2ccc3nonc3c12	CRFR2-BP antag 52.7
CCOC(=O)c1c(NC(=O)/C=C\C(=O)O)sc(C)c1-c1ccccc1	none
COCCn1c(SCC(=O)Nc2cccc(C(=O)OC)c2)nc2ccccc2c1=O	CRFR2-BP antag 70.8
COc1ccc(/C=N/n2c(-c3n[nH]c4c3CCC4)n[nH]c2=S)cc1	CRFR2-BP antag 100.3
Cc1cc(C)n2nc(C(=O)OCC(=O)NCc3ccc(Cl)cc3)nc2n1	none
O=C(CCC(F)(F)F)N1CCCC(N2CCN(c3cccc(Cl)c3)CC2)C1 (centres undefined)	none (no result: CHOP UPR activ, Jurkat NFkB inh, XBP1 UPR activ, 697 NFkB inh)
CSc1nc(C)c(C(=O)C[n+]2ccccc2C)cc1C#N	CRFR2-BP antag 72.5
Cc1cc(C)cc(NC(=O)C2CCCN(c3nccc(C)n3)C2)c1 (centres undefined)	CRFR2-BP antag 54.4
Cc1ccc(-c2n[nH]c(=S)n2/N=C/c2cccn2C)cc1	CRFR2-BP antag 52
COc1ccccc1N1CCN(CCCCOc2ccc(C)cc2C)CC1	none
CS(=O)(=O)C1=NSC2=NC(=O)/C(=C\c3cccn3-c3ccc(Cl)cc3)C(=N)N21	CRFR2-BP antag 57.3 (no result: CHOP UPR activ, Jurkat NFkB inh, XBP1 UPR activ, 697 NFkB inh)
CC1C(=O)C(C)C(c2ccc(Br)cc2)NC1c1ccc(Br)cc1 (centres undefined)	none
Cc1nn(C(=O)c2c(-c3ccccc3)noc2C)c(C)c1N=Nc1cc(C(F)(F)F)cc(C(F)(F)F)c1	CRFR2-BP antag 53.1
NC(=S)N/N=C/c1ccc(-c2ccc(SC(F)F)cc2)o1	CRFR2-BP antag 58
COc1ccc2nc(C)cc(N/N=C/c3ccccc3)c2c1	none
Cc1nc(-c2cccc(NC(=O)c3ccc(Br)o3)c2)cs1	none
CCOC(=O)CC1C(=O)NCCN1C1CCCC1 (centres undefined)	none
COc1cc(C=C(C(C)=O)C(C)=O)ccc1O	none
Cc1c(CCOC(=O)CC23CC4CC(CC(C)(C4)C2)C3)sc[n+]1CC(=O)c1ccccc1	none
O=C(O)C1=C[C@@H](c2ccc(Br)cc2)C[C@@H](OCc2ccc(CO)cc2)O1	CRFR2-BP antag 76
Cc1cc(C(=O)N/N=C/c2c(C)nn(-c3ccccc3)c2C)n[nH]1	none
Cc1cccc(N/C(N)=N/c2nc(CSc3ccc(Cl)cc3)cc(=O)[nH]2)c1	XBP1 UPR activ 38
CCC(C)NC(=O)CSc1nc2ccccc2c(=O)n1CCCC(=O)NCC1CCCO1 (centres undefined)	CRFR2-BP antag 51
CC(C)c1ccc(NC(=S)NN2CCOCC2)cc1	CRFR2-BP antag 50.3
Cc1cccc(C(=O)Nc2sc(-c3ccccc3)cc2C(=O)O)c1	CRFR2-BP antag 58
CN(C(=O)c1cccc(NC(=O)Cc2ccc(NC(=O)C3CCCN(C(=O)CCc4ccccc4)C3)cc2)c1)C1CCCCC1 (centres undefined)	CRFR2-BP antag 67.3 (no result: CHOP UPR activ, Jurkat NFkB inh, XBP1 UPR activ, 697 NFkB inh)
CCOc1cc(/C=C2\C(=O)N(c3nc(-c4ccc(Br)cc4)cs3)N=C2c2ccccc2)ccc1O	CHOP UPR activ 641.9, XBP1 UPR activ 98.8
CCc1ccccc1Nc1nc(N)nc(COC(=O)C2CCN(C(=O)c3ccc(F)cc3)CC2)n1	none
CCOC(=O)Oc1ccc2oc(C)c(C(=O)OCCOC)c2c1	none
S=C1NCN(CCc2ccccc2)CN1Cc1ccccc1	CRFR2-BP antag 107.8
O=C(COc1c(Br)cc(Br)c2cccnc12)N1CCCCC1	none
Cc1ccc(NC2=C(Cl)C(=O)c3ccccc3C2=O)cc1	CRFR2-BP antag 91 (no result: CHOP UPR activ, Jurkat NFkB inh, XBP1 UPR activ, 697 NFkB inh)
O=S(=O)(c1ccc2nc(Nc3ccccc3)ccc2c1)N1CCCCC1	none
CC(=O)c1cc(C#N)c(N(C)Cc2ccccc2)nc1C	none
COc1ccc(C2=NNC(c3ccco3)=Nc3ccc(F)cc32)cc1	CRFR2-BP antag 54

Compound activity from PubChem.
